Reference: ChEMBL document CHEMBL1131532, “Synthesis and structure-activity relationships of carboxyflavones as structurally rigid CysLT1 (LTD4) receptor antagonists” (J Med Chem, 1998)

Columns and labels:
[1] = target: T1, Cysteinyl leukotriene receptor 1 (Cavia porcellus, UniProt Q2NNR5); assay: In vitro affinity for CysLT1 receptors on guinea pig lung membranes, measured by displacement of [3H]LTD4.; format: tissue-based
T1 sequence (Q2NNR5 whole entry): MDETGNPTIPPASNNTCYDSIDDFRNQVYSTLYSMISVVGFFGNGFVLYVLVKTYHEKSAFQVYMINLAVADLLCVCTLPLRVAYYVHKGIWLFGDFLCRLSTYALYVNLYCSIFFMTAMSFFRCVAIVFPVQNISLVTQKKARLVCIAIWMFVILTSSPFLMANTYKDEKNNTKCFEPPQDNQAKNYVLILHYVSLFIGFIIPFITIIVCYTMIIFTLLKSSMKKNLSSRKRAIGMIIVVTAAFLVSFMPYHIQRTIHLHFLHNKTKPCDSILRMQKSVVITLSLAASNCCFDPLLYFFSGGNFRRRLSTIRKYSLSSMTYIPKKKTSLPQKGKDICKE
Summary of the method: (§1)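 Guinea pig lung membrane fractions (about 170 µg/mL) with 0.2 nM [3H]LTD4 and test compound in 10 mM PIPES buffer, pH 7.5 (10 mM CaCl2, 10 mM MgCl2, 50 mM NaCl, 2 mM cysteine, 2 mM glycine), 30 min at 22 °C. Stopped with ice-cold Tris-HCl/NaCl, vacuum-filtered, filter radioactivity counted. Means ± SD of three determinations.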

[2] = species: Cavia porcellus; assay: Ex vivo inhibition of LTD4 induced contraction of guinea pig ileum.; format: functional
Summary of the method: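 Ileum segments (2 cm) from male guinea pigs, mounted open-lumen on a transducer. Compounds in DMSO, 10^-5 to 3.0 × 10^-9 M, preincubated 30 min, then contraction evoked by 10^-8 M LTD4. Indomethacin (10^-6 M) added to the bath 10 min before LTD4.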

[3] = target: T2, Cysteinyl leukotriene receptor 1 (Cavia porcellus) (UniProt Q2NNR5); assay: In vitro inhibition of [3H]LTD4 binding to CysLT1 receptors on guinea pig lung membranes.; format: tissue-based; parameters: concentration or dose not given beside the values; settings: concentration not given here
T2 sequence (whole entry): T1 sequence (Q2NNR5 whole entry)
Summary of the method: as §1, with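 “determinations. Percent inhibition taken at 10^-5 M where no KD obtained.” for “determinations.”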

| Compound | Kd [1] [nM] | IC50 [2] [nM] | inhibition [3] [%] |
| --- | --- | --- | --- |
| O=c1cc(-c2cccc(/C=C/c3ccc4ccccc4n3)c2)oc2c(-c3nn[nH]n3)cc(Cl)cc12 | 11000 | – | – |
| Cc1cc(C(=O)O)c2oc(-c3cccc(/C=C/c4ccc5ccccc5n4)c3)cc(=O)c2c1 | – | 28 | – |
| O=C(O)c1ccc2oc(-c3ccc(/C=C/c4ccc5ccccc5n4)cc3)cc(=O)c2c1 | – | – | 28 |
| O=C(O)c1ccc2c(=O)cc(-c3cccc(/C=C/c4ccc5ccccc5n4)c3)oc2c1 | 1730 | – | – |
| O=C(O)c1cc(Cl)cc2c(=O)cc(-c3cccc(/C=C/c4ccc5ccccc5n4)c3)oc12 | – | 15 | – |
| CCOC(=O)c1cccc2c(=O)cc(-c3cccc(OCc4ccc5ccccc5n4)c3)oc12 | – | – | 38 |
| O=C(O)c1cc(Br)cc2c(=O)cc(-c3cccc(OCc4ccc5ccccc5n4)c3)oc12 | – | 61 | – |
| N#Cc1cc(Cl)cc2c(=O)cc(-c3cccc(/C=C/c4ccc5ccccc5n4)c3)oc12 | – | – | 0 |
| O=C(O)c1cc(Br)cc2c(=O)cc(-c3cccc(/C=C/c4ccc5ccccc5n4)c3)oc12 | – | 100 | – |
| O=C(O)c1cccc2c(=O)cc(-c3cccc(/C=C/c4ccc5ccccc5n4)c3)oc12 | 17 | 42 | – |

Second part, the molecule after the results:

| Kd [1] [nM] | IC50 [2] [nM] | inhibition [3] [%] | Compound |
| --- | --- | --- | --- |
| – | – | 32 | CCOC(=O)c1cccc2c(=O)cc(-c3ccc(OCc4ccc5ccccc5n4)cc3)oc12 |
| – | – | 23 | O=C(O)c1ccc2oc(-c3ccc(OCc4ccccc4)cc3)cc(=O)c2c1 |
| – | – | 32 | O=C(O)c1cccc2c(=O)cc(-c3ccc(OCc4ccc5ccccc5c4)cc3)oc12 |
| – | – | 50 | O=C(O)c1cccc2c(=O)cc(-c3cccc(OCc4ccccc4)c3)oc12 |
| 55000 | – | – | O=C(O)c1cccc2c(=O)cc(-c3ccc(OCc4ccccc4)cc3)oc12 |
